From ChEMBL document CHEMBL1130167, “NMR-based discovery of lead inhibitors that block DNA binding of the human papillomavirus E2 protein” (J Med Chem, 1997)
pIC50, pKd: −log10 of the molar value.

System: Nucleic Acid
Experiment: Compound was tested for inhibition activity against HPV-E2 DNA-binding domain (DBD) (human papillomavirus E2) binding to DNA
Format: nucleic-acid assay
How it was run: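 Filter-binding assay: binding reactions at room temperature for 10 min in binding buffer (20 mM Tris-HCl pH 7.5, 100 mM NaCl, 5 mM DTT, 1 mM EDTA, BSA) with 4 nM DNA and 400 nM E2 DBD. Compounds were added from DMSO stocks at various concentrations. Mixtures were filtered through nitrocellulose, washed with buffer lacking BSA and counted by scintillation. IC50 was read from concentration versus percent inhibition plots.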

| Structure (SMILES) | pIC50 |
| --- | --- |
| O=C(O)c1ccc(-c2cc(Cl)cc(Cl)c2)cc1 | 3.82 |
| O=C(O)/C=C/C=C/c1ccc(Oc2ccccc2)cc1 | 4.12 |
| O=C(O)c1ccc(-c2ccccc2)cc1 | < 3.00 |
| O=C(O)/C=C/C=C/c1cccc(Oc2cc(Cl)cc(Cl)c2)c1 | 5.00 |
| O=C(O)CCCc1ccc(Oc2ccccc2)cc1 | < 3.00 |

Target: Regulatory protein E2 (Human papillomavirus type 31)
Experiment: Dissociation constant after binding to human papillomavirus E2 DNA-binding domain (DBD) by observing the changes in [15N]-HSQC spectra.

| Structure (SMILES) | pKd |
| --- | --- |
| O=C(O)c1ccc(-c2cc(C(F)(F)F)cc(C(F)(F)F)c2)cc1 | < 2.00 |
| O=C(O)c1ccc(-c2cc(Cl)cc(Cl)c2)cc1 | 4.22 |
| O=C(O)/C=C/C=C/c1ccc(Oc2ccccc2)cc1 | 3.46 |
| O=C(O)CCCCc1ccc(Oc2ccccc2)cc1 | 3.07 |
| O=C(O)c1ccc(-c2cccc(Cl)c2)cc1 | 2.92 |
| O=C(O)c1ccc(-c2ccc(Cl)cc2Cl)cc1 | 2.46 |
| O=C(O)c1ccc(-c2ccc(C(F)(F)F)cc2)cc1 | 2.82 |
| CN(C)c1ccc(-c2ccc(C(=O)O)cc2)cc1 | 2.17 |
| Nc1cccc(-c2ccc(C(=O)O)cc2)c1 | < 2.00 |
| CC(C)(C)c1ccc(-c2ccc(C(=O)O)cc2)cc1 | < 2.00 |
| O=C(O)c1ccc(-c2cccc([N+](=O)[O-])c2)cc1 | 2.05 |
| Cc1ccccc1-c1ccc(C(=O)O)cc1 | 2.57 |
| O=C(O)c1ccc(-c2ccc(Oc3ccccc3)cc2)cc1 | 2.68 |
| COc1ccccc1-c1ccc(C(=O)O)cc1 | 2.77 |
| O=C(O)CCc1ccc(Oc2ccccc2)cc1 | 2.64 |
| O=C(O)c1ccc(-c2ccc([N+](=O)[O-])c(Cl)c2)cc1 | < 2.00 |
| Cc1cccc(-c2ccc(C(=O)O)cc2)c1 | 2.72 |
| O=C(O)c1ccc(-c2ccc(O)cc2)cc1 | < 2.00 |
| O=C(O)c1ccc(-c2ccc(Cl)c(Cl)c2)cc1 | 2.18 |
| O=C(O)CCCc1ccc(Oc2ccccc2)cc1 | 2.72 |
| O=C(O)c1ccc(-c2cccc(F)c2)cc1 | 2.80 |
| O=C(O)c1ccc(-c2cccc(C(F)(F)F)c2)cc1 | 3.49 |
| O=C(O)Cc1cccc(Oc2ccccc2)c1 | < 2.00 |
| COc1ccc(-c2ccc(C(=O)O)cc2)cc1 | 2.06 |
